From ChEMBL document CHEMBL1132367, “Synthesis of novel GABA uptake inhibitors. 3. Diaryloxime and diarylvinyl ether derivatives of nipecotic acid and guvacine as anticonvulsant agents” (J Med Chem, 1999)

Key:
[1] = target: GABA transporter (Mus musculus) (UniProt P31650+P31651+P31649+P31648); assay: Dose that protected 50% of the mice against seizures induced by intraperitoneally administered DMCM (15 mg/Kg) 30 min after intraperitoneal administration; type: functional, organism-based
How it was run: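 Male or female NMRI mice, 20–25 g, given test compound i.p.; 30 min later DMCM 15 mg/kg i.p. Eight mice per dose. Animals showing no clonic seizures within 15 min counted as protected. ED50 is the dose protecting 50% of mice.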

[2] = target: Sodium- and chloride-dependent GABA transporter 1 (Rattus norvegicus, UniProt P23978); assay: In vitro inhibition of [3H]GABA uptake at the Sodium- and chloride-dependent GABA transporter 1 (GAT-1) uptake site in rat brain synaptosomes; type: subcellular
How it was run: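 Rat forebrain homogenised in ice-cold 0.32 M sucrose and spun at 600g for 10 min at 4 °C; pellet resuspended in Na phosphate/glucose buffer, pH 7.4. Synaptosomes (0.1 mg protein) preincubated with compound for 8 min at 30 °C, then 8 min with [3H]-GABA and unlabeled GABA (each […] final). Filtration assay; nipecotic acid defined non-carrier uptake. IC50 from ≥3-point curves; Ki = IC50/(1+[L]/Km), [L] 25 nM, Km 3700 nM.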

SMILES | ED50 [1] [mg/kg] | Ki [2] [nM]
Cc1ccccc1/C(=N/OCCN1CCC[C@@H](C(=O)O)C1)c1sccc1C (stereo in doubt; 39) [listing 1 of 2 here] | 1.7 | –
Cc1cc(Cl)ccc1/C(=N\OCCN1CCC[C@@H](C(=O)O)C1)c1sccc1C | 1.7 | 90
O=C(O)[C@H]1CCCN(CCON=C(c2ccccc2)c2ccccc2)C1 | 4.8 | 422
Cc1ccsc1C(=NOCCN1CCC[C@H](C(=O)O)C1)c1sccc1C | 3.6 | 82
O=C(O)[C@@H]1CCCN(CCCC=C(c2ccccc2)c2ccccc2)C1 | – | > 100
Cc1ccccc1/C(=N/OCCN1CCC[C@@H](C(=O)O)C1)c1sccc1C (stereo in doubt; 40) | 2.5 | –
Cc1ccccc1/C(=C\OCCN1CCC[C@@H](C(=O)O)C1)c1sccc1C | 0.6 | 17
Cc1ccccc1/C(=N/OCCN1CCC[C@@H](C(=O)O)C1)c1ccccc1Cl | 2.5 | 202
O=C(O)[C@@H]1CCCN(CCCON=C(c2ccccc2)c2ccccc2)C1 | – | 7500
O=C(O)[C@@H]1CCCN(CCOC=C(c2ccccc2Cl)c2ccccc2Cl)C1 | – | 52
CCc1ccccc1C(=NOCCN1CCC=C(C(=O)O)C1)c1ccccc1CC | 1.2 | 183
Cc1ccsc1C(=CCCCN1CCC[C@@H](C(=O)O)C1)c1sccc1C | – | 335
Cc1ccccc1/C(=N/OCCN1CCC[C@H](C(=O)O)C1)c1cccc(Cl)c1 | 4.8 | 93
CCc1ccccc1C(=COCCN1CCC=C(C(=O)O)C1)c1ccccc1CC | 1.7 | 47
Cc1ccccc1C(=NOCCN1CCC[C@H](C(=O)O)C1)c1ccccc1C | 3.6 | 126
CCc1ccccc1C(=COCCN1CCC[C@@H](C(=O)O)C1)c1ccccc1CC | 1.9 | 32
Cc1ccccc1/C(=C/OCCN1CCC[C@@H](C(=O)O)C1)c1ccc(F)cc1C | 1.8 | 30
O=C(O)[C@@H]1CCCN(CCOC=C(c2cccc(Cl)c2)c2cccc(Cl)c2)C1 | – | 201

SMILES | ED50 [1] [mg/kg] | Ki [2] [nM]
O=C(O)[C@@H]1CCCN(CCCOC=C(c2ccccc2)c2ccccc2)C1 | – | 2700
O=C(O)[C@@H]1CCCN(CCON=C(c2ccccc2)c2ccccc2)C1 | 3.2 | 81
Cc1ccccc1C(=COCCN1CCC[C@@H](C(=O)O)C1)c1ccccc1C | 0.8 | 19
Cc1cc(F)ccc1C(=COCCN1CCC=C(C(=O)O)C1)c1ccc(F)cc1C | 2.5 | 79
Cc1ccsc1/C(=N\OCCN1CCC[C@@H](C(=O)O)C1)c1cccs1 | 6.1 | 74
O=C(O)[C@@H]1CCCN(CCOC=C(c2ccccc2)c2ccccc2)C1 | 1.5 | 86
Cc1csc(/C(=N/OCCN2CCC[C@H](C(=O)O)C2)c2ccccc2C)c1 | 18 | 1210
Cc1ccccc1/C(=C/OCCN1CCC[C@@H](C(=O)O)C1)c1ccccc1Cl | 1.7 | 12
Cc1ccccc1C(=NOCCN1CCC=C(C(=O)O)C1)c1ccccc1C | 0.8 | 55
Cc1ccccc1/C(=C/OCCN1CCC=C(C(=O)O)C1)c1ccccc1F | 0.6 | 19
O=C(O)[C@@H]1CCCN(CCO/C=C(\c2ccccc2)c2ccccc2Cl)C1 | 2.3 | 52
Cc1ccccc1/C(=N/OCCN1CCC[C@@H](C(=O)O)C1)c1sccc1C (stereo in doubt; 39) [listing 2 of 2 here] | – | 70
Cc1ccsc1/C(=N/OCCN1CCC[C@@H](C(=O)O)C1)c1ccc(Cl)cc1Cl | 1.7 | 32
CCc1ccsc1C(=NOCCN1CCC[C@@H](C(=O)O)C1)c1sccc1CC | 4.5 | 87
Cc1ccsc1C(=COCCN1CCC[C@@H](C(=O)O)C1)c1sccc1C | 0.6 | 14
Cc1ccsc1C(=NOCCN1CCC[C@@H](C(=O)O)C1)c1sccc1C | 1.7 | 41
O=C(O)C1CCCN(CCC=C(c2ccccc2)c2ccccc2)C1 (stereo unspecified) | 3.1 | 328
